# In ChEMBL document CHEMBL1153488, “Discovery of (3-endo)-3-(2-cyano-2,2-diphenylethyl)-8,8-dimethyl-8-azoniabicyclo[3.2.1]octane bromide as an efficacious inhaled muscarinic acetylcholine receptor antagonist for the treatment of COPD” (Bioorg Med Chem Lett, 2009):
# Active and inactive are the calls of the source. No cut-off for these calls is given here.
# Columns and labels:
# [1] = biological target: T1, Muscarinic acetylcholine receptor M3 (Homo sapiens, UniProt P20309); experiment: Antagonist activity against human cloned muscarinic M3 receptor expressed in CHO cells assessed as inhibition of acetylcholine-induced calcium mobilization by FLIPR; type: functional, cell-based
# [2] = biological target: T2, Muscarinic acetylcholine receptor M2 (Homo sapiens, UniProt P08172); experiment: Antagonist activity against human cloned muscarinic M2 receptor expressed in CHO cells assessed as inhibition of acetylcholine-induced calcium mobilization by FLIPR; type: functional, cell-based
# T2 sequence (P08172 whole entry): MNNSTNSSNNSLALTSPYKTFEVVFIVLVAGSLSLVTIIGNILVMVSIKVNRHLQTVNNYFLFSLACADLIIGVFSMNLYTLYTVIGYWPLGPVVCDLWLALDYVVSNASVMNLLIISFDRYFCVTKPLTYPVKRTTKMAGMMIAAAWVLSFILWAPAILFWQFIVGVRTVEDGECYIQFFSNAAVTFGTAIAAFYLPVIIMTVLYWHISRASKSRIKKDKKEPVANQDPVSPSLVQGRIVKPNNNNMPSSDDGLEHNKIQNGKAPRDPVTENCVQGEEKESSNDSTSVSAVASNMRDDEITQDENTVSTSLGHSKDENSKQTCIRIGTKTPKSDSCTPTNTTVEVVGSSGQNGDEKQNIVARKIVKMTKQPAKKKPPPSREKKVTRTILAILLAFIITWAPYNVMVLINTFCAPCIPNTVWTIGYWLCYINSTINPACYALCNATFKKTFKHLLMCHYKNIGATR
# [3] = biological target: T1, Muscarinic acetylcholine receptor M3; experiment: Agonist activity at human cloned muscarinic M3 receptor expressed in CHO cells assessed as effect on calcium mobilization by FLIPR; type: functional, cell-based
# How it was run: (§1)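 CHO cells stably carrying cloned human M1, M2 or M3 receptor; compound applied alone and checked for direct receptor stimulation, read as calcium mobilization on a standard FLIPR protocol.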
# [4] = biological target: T3, Muscarinic acetylcholine receptor M2 (Homo sapiens) (UniProt P08172); experiment: Agonist activity at human cloned muscarinic M2 receptor expressed in CHO cells assessed as effect on calcium mobilization by FLIPR; type: functional, cell-based; how it was run: as §1
# T3 sequence (whole entry): T2 sequence (P08172 whole entry)
# [5] = biological target: T4, Muscarinic acetylcholine receptor M1 (Homo sapiens) (UniProt P11229); experiment: Agonist activity at human cloned muscarinic M1 receptor expressed in CHO cells assessed as effect on calcium mobilization by FLIPR; type: functional, cell-based; how it was run: as §1
# T4 sequence (whole entry): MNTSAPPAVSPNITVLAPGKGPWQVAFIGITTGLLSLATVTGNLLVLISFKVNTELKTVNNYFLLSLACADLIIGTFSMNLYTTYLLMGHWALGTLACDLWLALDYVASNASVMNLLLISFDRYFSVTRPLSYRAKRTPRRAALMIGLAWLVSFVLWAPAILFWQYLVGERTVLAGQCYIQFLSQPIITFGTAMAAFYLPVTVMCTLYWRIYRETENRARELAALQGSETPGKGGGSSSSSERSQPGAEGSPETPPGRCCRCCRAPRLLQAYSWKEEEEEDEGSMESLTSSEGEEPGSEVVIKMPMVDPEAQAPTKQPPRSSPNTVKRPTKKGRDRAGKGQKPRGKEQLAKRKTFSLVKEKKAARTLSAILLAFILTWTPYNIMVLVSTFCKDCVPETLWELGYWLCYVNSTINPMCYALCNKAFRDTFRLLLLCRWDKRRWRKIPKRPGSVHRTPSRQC
# [6] = biological target: T5, Muscarinic acetylcholine receptor M1 (Homo sapiens, UniProt P11229); experiment: Antagonist activity against human cloned muscarinic M1 receptor expressed in CHO cells assessed as inhibition of acetylcholine-induced calcium mobilization by FLIPR; type: functional, cell-based
# T5 sequence (P11229 whole entry): T4 sequence (whole entry)
# Mus musculus [7] = experiment: Bronchoprotection in Balb/C mouse bronchoconstriction model assessed as inhibition of aerosolized methacholin-induced bronchoconstriction at 5 ug administered intranasally 24 hrs before methacholin challenge; type: functional
# [8] = biological target: T5, Muscarinic acetylcholine receptor M1; experiment: Displacement of [3H]N-methyl Scopolamine from human cloned muscarinic M1 receptor expressed in CHO cell membrane; type: cell membranes
# How it was run: (§2)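 SPA format with CHO cell membrane preparations bearing human M1 or M2 receptor; competition versus 0.5 nM [3H]-N-methyl scopolamine; Ki reported; mean of two or more independent assays.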
# [9] = biological target: T2, Muscarinic acetylcholine receptor M2; experiment: Antagonist activity against human cloned muscarinic M2 receptor expressed in CHO cells assessed as inhibition of acetylcholine-induced calcium mobilization by measuring ratio of acetylcholine EC50 in presence and absence of compound by FLIPR assay; type: functional, cell-based; conditions: read-out: pA2 (converted)
# How it was run: (§3)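 Run as pA2 determination on FLIPR in CHO cells expressing human M1 or M2 receptor: ACh concentration–response run with and without a single concentration of compound, calcium mobilization read, and the ratio of ACh EC50 values used to derive pA2.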
# [10] = biological target: T1, Muscarinic acetylcholine receptor M3; experiment: Displacement of [3H]N-methyl Scopolamine from human cloned muscarinic M3 receptor expressed in CHO cell membrane; type: cell membranes
# How it was run: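 SPA-format competition binding on membranes from CHO cells expressing the human M3 receptor, against 0.5 nM [3H]-N-methyl scopolamine. Ki values are the mean of two or more independent assays.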
# [11] = biological target: T2, Muscarinic acetylcholine receptor M2; experiment: Displacement of [3H]N-methyl Scopolamine from human cloned muscarinic M2 receptor expressed in CHO cell membrane; type: cell membranes; how it was run: as §2
# [12] = biological target: T1, Muscarinic acetylcholine receptor M3; experiment: Antagonist activity against human cloned muscarinic M3 receptor expressed in CHO cells assessed as inhibition of acetylcholine-induced calcium mobilization by measuring ratio of acetylcholine EC50 in presence and absence of compound by FLIPR assay; type: functional, cell-based; conditions: read-out: pA2 (converted)
# How it was run: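 CHO cells expressing cloned human M3 receptor, stimulated with ACh. Calcium mobilization read by a standard FLIPR protocol. ACh EC50 was measured with and without a single concentration of compound, and pA2 was derived from the ratio of the EC50s.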
# [13] = biological target: T5, Muscarinic acetylcholine receptor M1; experiment: Antagonist activity against human cloned muscarinic M1 receptor expressed in CHO cells assessed as inhibition of acetylcholine-induced calcium mobilization by measuring ratio of acetylcholine EC50 in presence and absence of compound by FLIPR assay; type: functional, cell-based; conditions: read-out: pA2 (converted); how it was run: as §3
# Mus musculus [14] = experiment: Bronchoprotection in Balb/C mouse bronchoconstriction model assessed as inhibition of aerosolized methacholin-induced bronchoconstriction at 50 ug administered intranasally 24 hrs before methacholin challenge; type: functional
# How it was run: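 Conscious mice given compound by inhalation at 50 µg per mouse 24 h before challenge with aerosolized methacholine; bronchoconstriction inhibition recorded.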
# Mus musculus [15] = experiment: Bronchoprotection in Balb/C mouse bronchoconstriction model assessed as inhibition of aerosolized methacholin-induced bronchoconstriction at 5 ug administered intranasally before 0.25 to 48 hrs before methacholin challenge; type: functional, organism-based
# How it was run: (§4)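 Balb/C mice (n = 4) dosed intranasally at 0.5 or 5.0 µg per mouse, then challenged with aerosolized methacholine 30 mg/ml for 2 min at 0.25–48 h after dosing; Penh by plethysmography over 5 min, expressed as post-drug/pre-drug Penh ratio.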
# Mus musculus [16] = experiment: Bronchoprotection in Balb/C mouse bronchoconstriction model assessed as inhibition of aerosolized methacholin-induced bronchoconstriction administered intranasally before 5 hrs before methacholin challenge; type: functional, organism-based
# How it was run: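 Balb/C mice (n = 4) dosed intranasally across a dose range (µg/mouse), challenged 5 h later with aerosolized methacholine 30 mg/ml for 2 min; Penh by whole-body plethysmography over 5 min; ratio of post-drug to pre-drug Penh (1.0 = 0% inhibition, 0.0 = 100%); ED50 from dose–response.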
# Mus musculus [17] = experiment: Bronchoprotection in Balb/C mouse bronchoconstriction model assessed as inhibition of aerosolized methacholin-induced bronchoconstriction at 0.5 ug administered intranasally before 0.25 to 48 hrs before methacholin challenge; type: functional, organism-based; how it was run: as §4
Structure (SMILES),IC50 [1] [nM],IC50 [2] [nM],Activity [3],Activity [4],Activity [5],IC50 [6] [nM],inhibition (INH) (Mus musculus [7]) [%],Ki [8] [nM],Kb [9] [nM],Ki [10] [nM],Ki [11] [nM],Kb [12] [nM],Kb [13] [nM],inhibition (INH) (Mus musculus [14]) [%],Activity (Mus musculus [15]),Activity (Mus musculus [16]),Activity (Mus musculus [17])
CC(=O)NCC(C[C@H]1C[C@H]2CC[C@@H](C1)N2C)(c1ccccc1)c1ccccc1,2900,3480,inactive,inactive,inactive,2200,–,–,–,–,–,–,–,–,–,–,–
C[N+]1(C)[C@@H]2CC[C@H]1C[C@@H](CC(CO)(c1ccccc1)c1ccccc1)C2.[Br-],< 10,< 10,inactive,inactive,inactive,< 10,23,1.26,5.01,2.51,3.98,3.16,1.58,–,–,–,–
CN1[C@@H]2CC[C@H]1C[C@@H](CC(CNC(N)=O)(c1ccccc1)c1ccccc1)C2,6400,5340,inactive,inactive,inactive,3830,–,–,–,–,–,–,–,–,–,–,–
CN1[C@@H]2CC[C@H]1C[C@@H](CC(C(=O)NCc1ccccc1)(c1ccccc1)c1ccccc1)C2,839,545,inactive,inactive,inactive,596,–,–,–,–,–,–,–,–,–,–,–
CN1[C@@H]2CC[C@H]1C[C@@H](CC(C#N)(c1ccccc1)c1ccccc1)C2,< 10,< 10,inactive,inactive,inactive,< 10,11,0.1,0.316,0.158,0.501,0.0631,0.0158,–,–,–,–
CN1[C@@H]2CC[C@H]1C[C@@H](CC(CNC(=O)NCc1ccccc1)(c1ccccc1)c1ccccc1)C2,1340,1270,inactive,inactive,inactive,1020,–,–,–,–,–,–,–,–,–,–,–
C[N+]1(C)[C@@H]2CC[C@H]1C[C@@H](CC(O)(c1ccccc1)c1ccccc1)C2.[Br-],< 10,< 10,inactive,inactive,inactive,< 10,34,1.58,0.501,3.16,3.98,0.501,0.251,–,–,–,–
CCNC(=O)NCC(C[C@H]1C[C@H]2CC[C@@H](C1)N2C)(c1ccccc1)c1ccccc1,1940,1550,inactive,inactive,inactive,1280,–,–,–,–,–,–,–,–,–,–,–
CN1[C@@H]2CC[C@H]1C[C@@H](CC(CNS(=O)(=O)c1ccccc1)(c1ccccc1)c1ccccc1)C2,1060,458,inactive,inactive,inactive,770,–,–,–,–,–,–,–,–,–,–,–
CN1[C@@H]2CC[C@H]1C[C@@H](CC(CO)(c1ccccc1)c1ccccc1)C2,< 10,< 10,inactive,inactive,inactive,< 10,15,1,6.31,2.51,12.6,3.98,1.26,–,–,–,–
CN1[C@@H]2CC[C@H]1C[C@@H](CC(C(=O)O)(c1ccccc1)c1ccccc1)C2,687,240,inactive,inactive,inactive,277,–,–,–,–,–,–,–,–,–,–,–
CN1[C@@H]2CC[C@H]1C[C@@H](CC(O)(c1ccccc1)c1ccccc1)C2,< 10,< 10,inactive,inactive,inactive,< 10,–,0.501,3.98,2,6.31,2.51,0.794,<5,–,–,–
CN1[C@@H]2CC[C@H]1C[C@@H](CC(c1ccccc1)(c1ccccc1)c1ccccc1)C2,206,1200,inactive,inactive,inactive,105,–,–,–,–,–,–,–,–,–,–,–
CN1[C@@H]2CC[C@H]1C[C@@H](CC(CNS(C)(=O)=O)(c1ccccc1)c1ccccc1)C2,2730,2120,inactive,inactive,inactive,1600,–,–,–,–,–,–,–,–,–,–,–
C[N+]1(C)[C@@H]2CC[C@H]1C[C@@H](CC(C#N)(c1ccccc1)c1ccccc1)C2.[Br-],< 10,< 10,inactive,inactive,inactive,< 10,>95,0.0501,0.0501,0.0631,0.158,0.02,0.00398,–,Active,Dose-dependent effect,Active
